Our source for the IC50 and Ki values is ChEMBL document CHEMBL1149332, “Synthesis of benzoylpyrimidines as antagonists of the corticotropin-releasing factor-1 receptor” (Bioorg Med Chem Lett, 2004).

Each structure is given as a SMILES string.

As usually defined, the IC50 is the concentration that gives 50% inhibition. The term Ki denotes a measure of affinity in units of concentration, obtained from inhibition or displacement.

One test concerns the target T1, Corticotropin-releasing factor receptor 1 (Homo sapiens, UniProt P34998).
T1 sequence (P34998 whole entry): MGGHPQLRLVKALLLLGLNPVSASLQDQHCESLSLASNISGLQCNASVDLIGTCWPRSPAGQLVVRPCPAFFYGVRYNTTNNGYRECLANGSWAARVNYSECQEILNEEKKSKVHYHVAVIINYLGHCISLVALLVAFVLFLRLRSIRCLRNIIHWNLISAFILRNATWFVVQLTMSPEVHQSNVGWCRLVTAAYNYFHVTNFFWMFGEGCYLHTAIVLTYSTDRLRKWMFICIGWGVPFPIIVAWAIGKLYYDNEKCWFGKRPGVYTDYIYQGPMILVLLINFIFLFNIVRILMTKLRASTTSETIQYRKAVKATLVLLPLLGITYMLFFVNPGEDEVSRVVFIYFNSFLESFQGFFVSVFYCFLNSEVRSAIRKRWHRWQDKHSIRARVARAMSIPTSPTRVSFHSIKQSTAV
Kind of test: Inhibition of CRF-stimulated cAMP production in cells expressing CRF1 receptor.
Settings: not given
In outline:
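CHO cells expressing the CRF1 receptor; antagonism of CRF-stimulated cAMP production measured over a range of compound concentrations, with IC50 taken from the concentration-response.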
For orientation: Cyclic AMP is a second messenger, typically raised through Gs and lowered through Gi signalling.
Turning to `CCCN(CC1CC1)c1nc(C)nc(C(=O)c2c(C)cc(C)cc2C)c1C`, half-maximal inhibition (IC50) was put at 1200 nM. For the molecule `CCCN(CC1CC1)c1nc(C)nc(C(=O)c2c(OC)cc(OC)cc2OC)c1C`, 1000 nM corresponded to half-maximal inhibition (IC50).

The next test deals with Corticotropin releasing factor receptor (Rattus norvegicus, UniProt P47866+P35353). Kind of test: Inhibition of CRF-stimulated ACTH release in primary rat anterior pituitary cells. In kind it is functional, cell-based. The note with it: pituitary gland cell.
`CCCN(CC1CC1)c1nc(C)nc(C(=O)c2c(C)cc(C)cc2C)c1C` registered an IC50 of 980 nM.

The target of another test is T1, Corticotropin-releasing factor receptor 1. Kind of test: Binding affinity for recombinant human CRF1 receptor.
Settings: not given
`CCCN(CC1CC1)c1cc(C(=O)c2c(C)c(C)c(C)c(C)c2C)nc(C)n1`: the Ki is more than 10000 nM.

Consider `CCC(CC)Nc1nc(C)nc(C(=O)c2c(C)cc(C)cc2C)c1C`, for which the Ki amounted to 220 nM. Take `CCCN(CC1CC1)c1nc(C)nc(C(=O)c2c(C)cc(C)cc2C)c1C`: the Ki is 15 nM. Take `Cc1cc(C)c(C(=O)c2nc(C)nc(N3CCCC3)c2C)c(C)c1`: the Ki is more than 10000 nM. As for `CCCN(CC1CC1)c1cc(C)nc(C(=O)c2c(OC)cc(OC)cc2OC)n1`, the Ki turned out to be 630 nM. Regarding `CCCN(CCC)c1nc(C)nc(C(=O)c2c(C)cc(C)cc2C)c1C`, the Ki stood at 58 nM. `CCCN(CC1CC1)c1nc(C)nc(C(=O)c2c(OC)cc(OC)cc2OC)c1C`: the Ki stood at 38 nM.

For `CCCN(CC1CC1)c1nc(C)nc(C(=O)c2c(C)c(C)c(C)c(C)c2C)c1C`, the Ki was determined as 5100 nM. Take `C=CCc1c(C(=O)c2c(C)cc(C)cc2C)nc(C)nc1N(CCC)CC1CC1`: the Ki was 31 nM. The same measure, in the same setting: the result for `CCCN(CC1CC1)c1nc(C)nc(C(=O)c2c(CC)cc(CC)cc2CC)c1C` reads 13 nM; that for `Cc1cc(C)c(C(=O)c2nc(C)nc(N3CCOCC3)c2C)c(C)c1`, more than 10000 nM; that for `CCCN(CC1CC1)c1nc(C)nc(C(=O)c2ccccc2C)c1C`, 810 nM. The same measure, in the same setting: with `CCN(c1ccccc1)c1nc(C)nc(C(=O)c2c(C)cc(C)cc2C)c1C` the figure was 470 nM; with `CCCN(CC1CC1)c1nc(C)nc(C(=O)c2c(C)cc(C)cc2C)c1CC`, 55 nM.

As for `COC[C@@H]1CCCN1c1nc(C)nc(C(=O)c2c(C)cc(C)cc2C)c1C`, the Ki was 380 nM. Still for that read-out and setting: with `C=CCN(CC=C)c1nc(C)nc(C(=O)c2c(C)cc(C)cc2C)c1C` the figure was 38 nM.

`CCCN(CC1CC1)c1cc(C(=O)c2c(OC)cc(OC)cc2OC)nc(C)n1`: the Ki worked out at 1100 nM. `C=C(c1nc(C)nc(N(CCC)CC2CC2)c1C)c1c(OC)cc(OC)cc1OC`: the Ki worked out at 560 nM.

`CCCN(CC1CC1)c1nc(C)nc(C(O)c2c(CC)cc(CC)cc2CC)c1C` (centres undefined): the Ki was determined as 360 nM. Same read-out and setting: with `CCCN(CC1CC1)c1nc(C)nc(Cc2c(OC)cc(OC)cc2OC)c1C` the figure was 26 nM; with `CCCN(CC1CC1)c1nc(C)nc(C(O)c2c(C)cc(C)cc2C)c1C` (centres undefined), 79 nM; with `CCCN(CC1CC1)c1nc(C)nc(C(C)(C)c2c(OC)cc(OC)cc2OC)c1C`, more than 10000 nM.

On to `CCCN(CC1CC1)c1cc(C(=O)c2c(C)cc(C)cc2C)nc(C)n1`, for which the inhibition constant (Ki) is 200 nM.

On to `CCCN(CC1CC1)c1nc(C)nc(C(=O)c2ccc(OC)cc2OC)c1C`, for which the Ki was found to be 810 nM. Still for that read-out and setting: the result for `CCCN(CCO)c1nc(C)nc(C(=O)c2c(C)cc(C)cc2C)c1C` reads 540 nM; that for `CCCN(CC1CC1)c1nc(C)nc(Nc2c(Cl)cc(Cl)cc2Cl)c1Cl`, 2.7 nM.
